Experiments:
Plasmodium falciparum [1] = assay: Antimalarial activity against Plasmodium falciparum 3D7; type: functional; details: Plasmodium falciparum, 3D7; read-out: ED50 (the source's name)
In short: (§1)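 Asynchronous culture in type A+ erythrocytes at 0.5% parasitemia and 0.5% hematocrit, grown in RPMI-1640 with 20% heat-inactivated human A+ plasma. Compound was serially diluted from a top final 5 µM, with DMSO vehicle as 100% growth. Plates ran 48 h at 37 °C under 5% CO2/5% O2/90% N2, then [3H]-hypoxanthine (0.3 µCi) for 24 h. Filter-harvested counts were corrected for the uninfected-RBC background. ED50 by linear regression; duplicates averaged.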

Plasmodium falciparum [2] = assay: Inhibition of Plasmodium falciparum protein farnesyltransferase at 0.5 nM by scintillation proximity assay
Plasmodium falciparum [3] = assay: Inhibition of Plasmodium falciparum protein farnesyltransferase at 5 nM by scintillation proximity assay
Plasmodium falciparum [4] = assay: Inhibition of Plasmodium falciparum protein farnesyltransferase at 50 nM by scintillation proximity assay
Plasmodium falciparum [5] = assay: Antimalarial activity against Plasmodium falciparum K1; type: functional; details: Plasmodium falciparum, K1; read-out: ED50 (the source's name); in short: as §1

Cn1cnc(CN2CC(N(CC(=O)NC(C)(C)C)S(C)(=O)=O)Cc3cc(-c4ccccc4)ccc32)c1 (stereo not given) gave an EC50 (Plasmodium falciparum [1]) of over 5000 nM, an inhibition (Plasmodium falciparum [2]) of 0% and an inhibition (Plasmodium falciparum [3]) of 0%. It also gave an inhibition (Plasmodium falciparum [4]) of 2% and an EC50 (Plasmodium falciparum [5]) of over 5000 nM.

CN(C1Cc2cc(-c3ccccc3)ccc2N(Cc2cn(C)cn2)C1)S(=O)(=O)c1cn(C)cn1 (stereo not given) gave an EC50 (Plasmodium falciparum [1]) of over 5000 nM, an inhibition (Plasmodium falciparum [2]) of 10% and an inhibition (Plasmodium falciparum [3]) of 38%. The inhibition (Plasmodium falciparum [4]) was 88% and the EC50 (Plasmodium falciparum [5]) was over 5000 nM.

Work on CCN(CC)C(=O)c1ccc2c(c1)CC(N(CC(=O)NC(C)(C)C)S(=O)(=O)c1cn(C)cn1)CN2Cc1cncn1C (stereo not given) yielded an EC50 (Plasmodium falciparum [1]) of 2800 nM, an inhibition (Plasmodium falciparum [2]) of 0% and an inhibition (Plasmodium falciparum [3]) of 23%. It also gave an inhibition (Plasmodium falciparum [4]) of 73% and an EC50 (Plasmodium falciparum [5]) of 2600 nM.

In the case of COCCCN(C1Cc2cc(C#N)ccc2N(Cc2cncn2C)C1)S(=O)(=O)c1ccccn1 (stereo not given), the EC50 (Plasmodium falciparum [1]) is reported as 230 nM, the inhibition (Plasmodium falciparum [2]) is reported as 18% and the inhibition (Plasmodium falciparum [3]) is reported as 64%. For the same molecule, the inhibition (Plasmodium falciparum [4]) was 93% and the EC50 (Plasmodium falciparum [5]) was 1000 nM.

For Cn1cnc(CN2CC(N(CC(=O)NC(C)(C)C)S(=O)(=O)c3cccs3)Cc3cc(-c4ccccc4)ccc32)c1 (stereo not given), the EC50 (Plasmodium falciparum [1]) was 3500 nM, the inhibition (Plasmodium falciparum [2]) was 4% and the inhibition (Plasmodium falciparum [3]) was 1%. For the same molecule, the inhibition (Plasmodium falciparum [4]) was 10% and the EC50 (Plasmodium falciparum [5]) was over 5000 nM.

Molecule Cn1cncc1CN1CC(N(Cc2ccc(S(C)(=O)=O)cc2)S(=O)(=O)c2ccccc2)Cc2cc(C#N)ccc21 (stereo not given) has an EC50 (Plasmodium falciparum [1]) of 165 nM, an inhibition (Plasmodium falciparum [2]) of 38% and an inhibition (Plasmodium falciparum [3]) of 91%. It also gave an inhibition (Plasmodium falciparum [4]) of 99% and an EC50 (Plasmodium falciparum [5]) of 330 nM.

With Cn1cncc1CN1CC(N(CC2CCN(C(=O)OCc3ccccc3)CC2)S(=O)(=O)c2ccccn2)Cc2cc(C#N)ccc21 (stereo not given) the EC50 (Plasmodium falciparum [1]) was 550 nM, the inhibition (Plasmodium falciparum [2]) was 66% and the inhibition (Plasmodium falciparum [3]) was 13%. The inhibition (Plasmodium falciparum [4]) was 98% and the EC50 (Plasmodium falciparum [5]) was 650 nM.

In the case of Cn1cncc1CN1CC(N(CC2CCN(C(=O)C3CCCC3)CC2)S(=O)(=O)c2ccccn2)Cc2cc(C#N)ccc21 (stereo not given), the EC50 (Plasmodium falciparum [1]) is reported as 58 nM, the inhibition (Plasmodium falciparum [2]) is reported as 94% and the inhibition (Plasmodium falciparum [3]) is reported as 39%. It also gave an inhibition (Plasmodium falciparum [4]) of 100% and an EC50 (Plasmodium falciparum [5]) of 50 nM.

For COCCCCCN(C1Cc2cc(C#N)ccc2N(Cc2cncn2C)C1)S(=O)(=O)c1ccccn1 (stereo not given), the EC50 (Plasmodium falciparum [1]) was 189 nM, the inhibition (Plasmodium falciparum [2]) was 17% and the inhibition (Plasmodium falciparum [3]) was 65%. For the same molecule, the inhibition (Plasmodium falciparum [4]) was 96% and the EC50 (Plasmodium falciparum [5]) was 932 nM.

With COC(=O)N1CCC(CN(C2Cc3cc(C#N)ccc3N(S(=O)(=O)c3cncn3C)C2)S(=O)(=O)c2ccccn2)CC1 (stereo not given) the EC50 (Plasmodium falciparum [1]) was over 5000 nM, the inhibition (Plasmodium falciparum [2]) was 0% and the inhibition (Plasmodium falciparum [3]) was 0%. The inhibition (Plasmodium falciparum [4]) was 0% and the EC50 (Plasmodium falciparum [5]) was 3200 nM.

Cn1cnc(S(=O)(=O)N(Cc2ccc(-n3cccc3)cc2)C2Cc3cc(C#N)ccc3N(Cc3cncn3C)C2)c1 (stereo not given) gave an EC50 (Plasmodium falciparum [1]) of 68 nM, an inhibition (Plasmodium falciparum [2]) of 9% and an inhibition (Plasmodium falciparum [3]) of 90%. For the same molecule, the inhibition (Plasmodium falciparum [4]) was 99% and the EC50 (Plasmodium falciparum [5]) was 65 nM.

With Cn1cnc(S(=O)(=O)N(Cc2ccc3cccnc3c2)C2Cc3cc(C#N)ccc3N(Cc3cncn3C)C2)c1 (stereo not given) the EC50 (Plasmodium falciparum [1]) was 210 nM, the inhibition (Plasmodium falciparum [2]) was 37% and the inhibition (Plasmodium falciparum [3]) was 91%. The inhibition (Plasmodium falciparum [4]) was 99% and the EC50 (Plasmodium falciparum [5]) was 600 nM.

With Cn1cnc(CN2CC(N(CC(=O)NC(C)(C)C)S(=O)(=O)c3ccccc3)Cc3cc(-c4ccccc4)ccc32)c1 (stereo not given) the EC50 (Plasmodium falciparum [1]) was 2800 nM, the inhibition (Plasmodium falciparum [2]) was 0% and the inhibition (Plasmodium falciparum [3]) was 0%. For the same molecule, the inhibition (Plasmodium falciparum [4]) was 8% and the EC50 (Plasmodium falciparum [5]) was 2800 nM.

CN(C)CCCN(C1Cc2cc(C#N)ccc2N(Cc2cncn2C)C1)S(=O)(=O)c1cn(C)cn1 (stereo not given) gave an EC50 (Plasmodium falciparum [1]) of 2600 nM, an inhibition (Plasmodium falciparum [2]) of 0% and an inhibition (Plasmodium falciparum [3]) of 9%. For the same molecule, the inhibition (Plasmodium falciparum [4]) was 34% and the EC50 (Plasmodium falciparum [5]) was over 5000 nM.

Molecule COC(=O)N1CCC(CN(C2Cc3cc(C#N)ccc3N(Cc3cncn3C)C2)S(=O)(=O)c2cccc3cccnc23)CC1 (stereo not given) has an EC50 (Plasmodium falciparum [1]) of 260 nM, an inhibition (Plasmodium falciparum [2]) of 24% and an inhibition (Plasmodium falciparum [3]) of 80%. For the same molecule, the inhibition (Plasmodium falciparum [4]) was 95% and the EC50 (Plasmodium falciparum [5]) was 400 nM.

Work on COC(=O)NCCCN(C1Cc2cc(C#N)ccc2N(Cc2cncn2C)C1)S(=O)(=O)c1ccccn1 (stereo not given) yielded an EC50 (Plasmodium falciparum [1]) of 100 nM, an inhibition (Plasmodium falciparum [2]) of 28% and an inhibition (Plasmodium falciparum [3]) of 77%. For the same molecule, the inhibition (Plasmodium falciparum [4]) was 96% and the EC50 (Plasmodium falciparum [5]) was 100 nM.

Cn1cncc1CN1CC(N(CCn2ccnc2)S(=O)(=O)c2ccccn2)Cc2cc(C#N)ccc21 (stereo not given) showed an EC50 (Plasmodium falciparum [1]) of 12 nM, an inhibition (Plasmodium falciparum [2]) of 67% and an inhibition (Plasmodium falciparum [3]) of 91%. It also gave an inhibition (Plasmodium falciparum [4]) of 95% and an EC50 (Plasmodium falciparum [5]) of 16 nM.

Cn1cnc(CN2CC(N(CCS(C)(=O)=O)S(=O)(=O)c3cn(C)cn3)Cc3cc(-c4ccccc4)ccc32)c1 (stereo not given) was tested, and the EC50 (Plasmodium falciparum [1]) was 400 nM, the inhibition (Plasmodium falciparum [2]) was 29% and the inhibition (Plasmodium falciparum [3]) was 91%. For the same molecule, the inhibition (Plasmodium falciparum [4]) was 99% and the EC50 (Plasmodium falciparum [5]) was 700 nM.

CC(=O)Nc1ccc(S(=O)(=O)N(Cc2ccccc2F)C2Cc3cc(C#N)ccc3N(Cc3cncn3C)C2)cc1 (stereo not given) was tested, and the EC50 (Plasmodium falciparum [1]) was 150 nM, the inhibition (Plasmodium falciparum [2]) was 4% and the inhibition (Plasmodium falciparum [3]) was 4%. The inhibition (Plasmodium falciparum [4]) was 25% and the EC50 (Plasmodium falciparum [5]) was 150 nM.

Molecule Cn1cncc1CN1CC(N(Cc2ccc(S(C)(=O)=O)cc2)S(=O)(=O)c2ccccn2)Cc2cc(C#N)ccc21 (stereo not given) has an EC50 (Plasmodium falciparum [1]) of 210 nM, an inhibition (Plasmodium falciparum [2]) of 49% and an inhibition (Plasmodium falciparum [3]) of 84%. The inhibition (Plasmodium falciparum [4]) was 96% and the EC50 (Plasmodium falciparum [5]) was 405 nM.

With Cn1cnc(S(=O)(=O)N(CC(=O)NC(C)(C)C)C2Cc3cc(C(=O)NC4CCCCC4)ccc3N(Cc3cncn3C)C2)c1 (stereo not given) the EC50 (Plasmodium falciparum [1]) was 2800 nM, the inhibition (Plasmodium falciparum [2]) was 5% and the inhibition (Plasmodium falciparum [3]) was 17%. The inhibition (Plasmodium falciparum [4]) was 66% and the EC50 (Plasmodium falciparum [5]) was 2300 nM.

From ChEMBL document CHEMBL1148785, “Second generation tetrahydroquinoline-based protein farnesyltransferase inhibitors as antimalarials” (J Med Chem, 2007)
